Compound activity deposited in PubChem BioAssay by The Scripps Research Institute Molecular Screening Center.
CTSL1 counter-1: counter-screen for PFM18AAP inhibitors: inhibitors of F. hepatica cathepsin L1; recombinant F. hepatica cathepsin L1, Z-Leu-Arg-MCA fluorescence; inhibition, % at 5.96 µM; 0.49% of 300,000 active; AID 1906;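 active means inhibition above the mean of all tested compounds plus 3 SD, set per screening campaign, cut at about 17% in these data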;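 further: 0% = plate median of test compound wells and 100% = 1 µM Z-Phe-Ala-diazomethylketone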
PfM18AAP inh-1: blocks P. falciparum M18 aspartyl aminopeptidase; 1.2% of 290,000 active; inhibition, % at 7.35 µM; recombinant PfM18AAP, H-Glu-NHMec fluorogenic cleavage;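 active means inhibition above the campaign mean inhibition over all tested compounds plus 3 SD, cut at about 28% in these data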;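 further: 0% = plate median of test compound wells and 100% = 2 mM ZnCl2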
VIM-2 inhibitor: inhibitors of Pseudomonas aeruginosa VIM-2 metallo-beta-lactamase | purified VIM-2, nitrocefin hydrolysis, epi-absorbance fluorescence | inhibition, % at 5.6 µM | 0.89% of 290,000 active | AID 1527;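 active means inhibition above the mean of all tested compounds plus 3 SD, cutoff set per screening run, cut at about 7.5% in these data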;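 further: red hydrolysis product quenches plate fluorescence so inhibitors raise well fluorescence; 0% = enzyme with DMSO and 100% = DMSO without enzyme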
IMP-1 inh: blocks Pseudomonas aeruginosa IMP-1 metallo-beta-lactamase; purified IMP-1, nitrocefin hydrolysis, epi-absorbance fluorescence; inhibition, % at 5.6 µM; 0.45% of 290,000 active; AID 1556;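 active means inhibition above the mean plus 3 SD of all compounds in the same screening run, cut at about 4.5% in these data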;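 further: 0% = IMP-1 with DMSO and 100% = DMSO wells lacking enzyme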
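Material – recombinant IMP-1 enzyme, purified · Amount – IMP-1 0.2 nM before substrate addition · Medium – HEPES buffer pH 7.1 with ZnSO4 and Brij 35 · Timing – 25 °C, 15 min preincubation, 25 min reaction · Measured by – plate fluorescence quenching by hydrolysis product, ex 480/em 530 nm · Read-out – percent enzyme inhibition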
PfM18AAP inh-2: PfM18AAP inhibition, confirmation; shares compounds with PfM18AAP inh-1; recombinant PfM18AAP, H-Glu-NHMec fluorogenic cleavage; inhibition, % at 7.35 µM; 28% of 2,400 active; AID 2170;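 active means mean inhibition over replicate wells above the hit cutoff set for the earlier primary screen, cut at about 29% in these data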;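 further: 0% = median of test compound wells and 100% = 2 mM ZnCl2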
CTSL1 counter-2: Cathepsin L (human) inhibition, confirmation | shares compounds with PfM18AAP inh-1 | purified cathepsin L1, Z-Leu-Arg-MCA fluorescence | inhibition, % at 5.96 µM | 2,400 tested, under 10 active;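 active means average inhibition across replicates above the hit cutoff set in the earlier primary screen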;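 further: 0% = median of test compound wells and 100% = Z-Phe-Ala-diazomethylketone 1 µM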
Target sequence (P07711 whole entry, looked up): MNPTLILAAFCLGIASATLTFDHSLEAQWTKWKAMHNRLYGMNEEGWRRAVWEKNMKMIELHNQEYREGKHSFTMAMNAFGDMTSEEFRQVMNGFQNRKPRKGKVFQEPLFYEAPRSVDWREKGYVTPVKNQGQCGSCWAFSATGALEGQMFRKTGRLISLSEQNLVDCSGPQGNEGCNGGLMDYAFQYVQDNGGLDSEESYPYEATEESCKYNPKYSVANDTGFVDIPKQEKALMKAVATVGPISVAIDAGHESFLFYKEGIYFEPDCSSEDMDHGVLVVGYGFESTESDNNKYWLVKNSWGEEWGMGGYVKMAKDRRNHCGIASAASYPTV
Numbers without * were called inactive; x = not tested or not shown. An excerpt weighted towards active compounds, which were near 2.7% of everything screened.

SMILES | CTSL1 counter-1 | PfM18AAP inh-1 | VIM-2 inhibitor | IMP-1 inh | PfM18AAP inh-2 | CTSL1 counter-2
Cc1cc(OC(C)C(=O)NCC(O)c2ccccc2)c2c(C)c(C)c(=O)oc2c1 (configuration not stated) | 3 | 8 | -1 | -3 | x | x
Clc1ccc(CSc2nnc([C@@H]3CCCN3)o2)cc1Cl | 6 | -2 | 1 | -2 | x | x
Cc1cc(Nc2c(C)n(C)n(-c3ccccc3)c2=O)n2c(nc3ccccc32)c1C#N | 0 | 6 | 5 | -5 | x | x
COc1cc(/C=N/Nc2nc(C)cc(=O)[nH]2)cc(OC)c1O | 2 | 42* | 0 | 0 | 17 | 0
CC(C)(C)C(=O)/C(=C/c1ccc(Cl)cc1)n1cncn1 | x | -8 | -1 | -4 | x | x
Cc1ccc([N+](=O)[O-])cc1-c1[nH]c(-c2ccc(O)c(O)c2)nc1-c1ccccc1 | 2 | 73* | -1 | 0 | 74* | 0
Cc1ccn(CC(=O)N2CCCC(N3CCN(Cc4ccc5c(c4)OCO5)CC3)C2)n1 (configuration not stated) | -2 | 6 | -2 | -4 | x | x
CC(=O)NCc1ccc(S(=O)(=O)N2CCCN(C)CC2)cc1 | 3 | -14 | -1 | 0 | x | x
COc1cc(/C=N/NC(=O)CC#N)cc(Br)c1O | 2 | 57* | -1 | -4 | -15 | 0
COc1cccc(/C=N/Nc2ccnc(=O)[nH]2)c1O | 5 | 43* | -2 | -4 | -12 | 2
CCOC(=O)CNC(=S)SC | -2 | 0 | -2 | -1 | x | x
CCN1C(=O)c2cccc3c(S(=O)(=O)Nc4ccccc4OC)ccc1c23 | 4 | 0 | -2 | -4 | x | x
S=c1[nH]c(-c2ccccc2)cn1/N=C/c1ccccc1Br | 1 | 33* | -3 | -2 | 24 | 3
O=C(c1ccccc1)N1CCN(c2ccc([N+](=O)[O-])c(NCc3cccnc3)c2)CC1 | -1 | 44* | -1 | -3 | -53 | 1
O=C(NNc1ccccc1[N+](=O)[O-])Nc1ccc(F)cc1 | 0 | 38* | -2 | -2 | 1 | 4
CCN(CC)CCN(C(=O)c1ccc2ncsc2c1)c1nc2cc3c(cc2s1)OCO3 | 2 | 47* | -1 | 0 | -5 | 6
COc1ccccc1N1CCN(C(=S)Nc2ccc(S(=O)(=O)N3CCOCC3)cc2)CC1 | 3 | 32* | 2 | 0 | -48 | 2
COc1ccccc1N1CCN(S(=O)(=O)c2ccc3c(c2)NC(=O)C(C)S3)CC1 (configuration not stated) | 0 | 5 | -3 | -3 | x | x
O=C(CN1CCN(S(=O)(=O)c2ccc(Cl)cc2)CC1)c1ccc(O)c(O)c1 | -1 | 70* | 7 | -2 | 39* | 0
CC(=O)N1N=C(c2ccco2)CC1c1ccco1 (configuration not stated) | x | -6 | -2 | -3 | x | x
Cc1cc(CNC(=O)c2ccc3c(c2)OCO3)c2ccccc2n1 | 0 | 33* | 2 | 0 | 10 | -3
COc1cc(Nc2cc(C)nc3ncnn23)cc(OC)c1 | -2 | 2 | 5 | -3 | x | x
CC(=O)c1ccc(OC(=O)CCc2nc3ccccc3s2)cc1 | -44 | 39* | -1 | -5 | 8 | -43
CCOc1cc(C2C(C(=O)c3ccc(C)cc3)=C(C(=O)OC)Nc3nnnn32)ccc1O (configuration not stated) | 3 | 57* | 0 | -3 | -25 | 0
COC(=O)c1ccc(C)c(-n2c(=O)n(Cc3ccccc3)c(=O)c3[nH]cnc32)c1 | 1 | -3 | -3 | -2 | x | x
SMILES | CTSL1 counter-1 | PfM18AAP inh-1 | VIM-2 inhibitor | IMP-1 inh | PfM18AAP inh-2 | CTSL1 counter-2
Cc1csc(NC(=O)CCC(=O)N(CC(=O)NC2CCCCC2)c2ccccc2)n1 | -1 | -5 | 0 | -2 | x | x
COc1ccc(NC(=O)CN(C)C(=O)CCC(=O)c2ccc(C)cc2)cc1 | 3 | x | x | x | x | x
O=C(N/N=C/c1c(F)cccc1Cl)C1CC1 | -2 | -5 | -1 | -2 | x | x
CCc1ccc(N2CSC3=C(C#N)C(c4cccs4)CC(=O)N3C2)cc1 (configuration not stated) | 3 | 44* | -4 | -2 | -5 | 1
O=C(CSc1nc2[nH]ncc2c(=O)n1-c1ccccc1)NCc1cccs1 | -4 | 57* | -2 | -3 | 39* | 0
Nc1c(C(=O)N2CCOCC2)sc2nc3c(cc12)CCC3 | -1 | 1 | -3 | -4 | x | x
COC(=O)C1=C(C(C)=O)C(c2ccc(C(=O)OC)cc2)n2nnnc2N1 (configuration not stated) | 9 | 52* | 0 | -3 | -39 | -3
O=Cc1ccc2cccnc2n1 | -1 | -15 | -2 | -6 | x | x
c1ccc(CN2CCC3(CC2)Nc2ccccc2S3)cc1 | -2 | 34* | -3 | -4 | -55 | 5
CCOC(=O)c1nc(NCCc2ccccc2)sc1C | -2 | 0 | 0 | -5 | x | x
CC1CCN(S(=O)(=O)c2cccc(C(=O)NNC(=O)c3ccco3)c2)CC1 | -3 | -15 | -1 | -1 | x | x
O=C(Nc1ccccc1C(F)(F)F)c1ncn[nH]1 | 1 | 59* | -5 | -4 | 57* | 1
O=c1c2c3c(sc2n2c(=S)[nH]nc2n1-c1ccccc1)CCC3 | -1 | -1 | 2 | -1 | x | x
CCOC(=O)c1cnc2c(Cl)cccc2c1NCCN1CCOCC1 | -4 | -13 | 2 | -2 | x | x
CCOC(=O)Cc1csc(NC(=O)Nc2ccc(OC(F)(F)F)cc2)n1 | 2 | -3 | -1 | -1 | x | x
CCCCOC(=O)Nc1ccc(S(=O)(=O)Nc2ncccn2)cc1 | -6 | 2 | -1 | -3 | x | x
Cc1ccc2c(c1)c(N=Nc1cccc(C(=O)O)c1)c(O)n2C | 4 | -4 | -1 | 0 | x | x
NNc1nc2c(-c3cccc(C(F)(F)F)c3)nnn2c2ccccc12 | x | 35* | -1 | -4 | -106 | -6
COC(=O)C1=C(C(C)=O)C(c2ccc(C)cc2)n2nnnc2N1 (configuration not stated) | 4 | 52* | 1 | 0 | -33 | 2
COc1ccccc1N1CCN(c2nccc(C)n2)CC1 | 2 | 3 | -2 | -2 | x | x
NS(=O)(=O)c1ccc(NC(=S)NC2CCCCC2)cc1 | -3 | 43* | -4 | -2 | -4 | 1
CCN(CC)S(=O)(=O)c1ccc(Cl)c(C(=O)OC2CC(C)OC2=O)c1 (configuration not stated) | -2 | 0 | -2 | -4 | x | x
Cc1cc(SCC(=O)NCCC2=CCCCC2)nc2ccccc12 | 1 | 8 | -2 | -3 | x | x
O=C(CSc1ccc2ccccc2c1)NCCc1ccc(O)c(O)c1 | 2 | 57* | -2 | -3 | 41* | 4
COc1c(O)c(O)c2oc(-c3ccccc3)cc(=O)c2c1OC | -2 | 33* | 4 | -3 | 12 | 3
Cc1cccc(NC(=S)NC2CCCCC2)n1 | 2 | 36* | -1 | -4 | 8 | 2
O=C1/C(=C/c2ccc(O)c(O)c2)SC(=S)N1Nc1ccccc1 | x | 58* | -2 | -1 | 31* | 9
